Results: ChEMBL document CHEMBL2434878, “Synthesis and antimycobacterial activity of analogues of the bioactive natural products sampangine and cleistopholine” (Eur J Med Chem, 2013)

What follows are compounds tested on Mycobacterium tuberculosis variant bovis (assay: Antimicrobial activity against Mycobacterium bovis AN5 expressing luciferase reporter gene assessed as growth inhibition after 6 days by luminometry). Conditions: AN5, 144 h.
Format: functional
In short: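 Other mycobacteria (M. avium ssp. avium ATCC 15769, ssp. paratuberculosis ATCC 19698, M. bovis AN5) were grown in 7H9 with 10% OADC and 0.2% glycerol; M. bovis had 0.05% Tween 80 in place of glycerol, and paratuberculosis had mycobactin J (2 mg/ml); all were grown at 39 °C. Serial dilutions were tested by the luciferase luminometry assay and the 50% growth-reduction concentration was read.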

SMILES	GI50
CN(C)/C=C/c1nc(-c2ccc(Cl)cc2)cc2c1C(=O)c1ccccc1C2=O	490 nM
COc1ccc(-c2cc3c(c(/C=C/N(C)C)n2)C(=O)c2ccccc2C3=O)cc1	470 nM
CN(C)/C=C/c1nc(-c2ccccc2)cc2c1C(=O)c1ccccc1C2=O	640 nM
CN(C)/C=C/c1nc(-c2ccc(F)cc2)cc2c1C(=O)c1ccccc1C2=O	480 nM
Cc1ccc(-c2cc3c(c(/C=C/N(C)C)n2)C(=O)c2ccccc2C3=O)cc1	580 nM
O=C1c2ccccc2-c2nccc3nc(-c4ccc(F)cc4)cc1c23	670 nM
O=C1c2ccccc2C(=O)c2c(O)cc(-c3ccccc3)cc21	800 nM
COc1ccc(-c2cc(O)c3c(c2)C(=O)c2ccccc2C3=O)cc1	380 nM
COc1ccc(-c2cc3c4c(nccc4n2)-c2ccccc2C3=O)cc1	520 nM
O=C1c2ccccc2-c2nccc3nc(-c4ccccc4)cc1c23	670 nM
